inhibition, viability and IC50 data for 9 molecules are collected here from article PMC9134407 (ACS Omega, 2022).

Where only a bound is given, the exact number is not on record here.

The target of one data set is T1, human FXR (Homo sapiens, UniProt Q96RI1).
T1 sequence (Q96RI1 1-486): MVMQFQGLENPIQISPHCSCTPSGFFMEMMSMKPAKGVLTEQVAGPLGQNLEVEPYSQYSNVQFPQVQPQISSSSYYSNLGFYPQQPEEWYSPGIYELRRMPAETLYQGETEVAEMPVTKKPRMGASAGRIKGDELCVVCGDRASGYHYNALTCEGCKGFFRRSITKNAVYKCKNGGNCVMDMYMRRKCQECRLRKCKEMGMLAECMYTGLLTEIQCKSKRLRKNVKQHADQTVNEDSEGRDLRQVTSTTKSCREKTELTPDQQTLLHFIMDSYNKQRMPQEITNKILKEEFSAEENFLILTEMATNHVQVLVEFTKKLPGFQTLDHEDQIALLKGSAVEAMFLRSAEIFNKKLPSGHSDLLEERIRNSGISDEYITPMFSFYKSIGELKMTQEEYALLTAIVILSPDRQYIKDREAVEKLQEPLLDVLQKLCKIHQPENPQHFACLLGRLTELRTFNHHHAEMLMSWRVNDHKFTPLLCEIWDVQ
Nature of the data set: cell-based luciferase reporter assay. The following applies: for inhibition at 10 µM: HEK-293T. The method in brief:
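HEK293T cells transiently cotransfected with a human FXR expression vector and an SHP promoter luciferase reporter (SHP-luc). Transactivation was driven by GW4064 at 10 μM, with or without test compound. FXR-dependent reporter activity was read as luciferase signal.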
In general terms: Reporter assays use an easily measured gene product as a stand-in for the process of interest.

The nature of data set [1]: Cell-Titer Blue cytotoxicity assay. The conditions noted are these: human, HEK293T cells. It counts as cell-based.
The next data set relates to FXR. The following applies: read-out: IC50 FXR antagonist; cited from earlier work.

The term inhibition denotes the percentage by which the read-out fell short of the control. The low end stands for a response near the control, the high end for a response far below the control. The viability is a per cent measure of how many cells are alive, often set against a control. Higher therefore signals better survival. Regarding `CC(=O)O[C@@H]1CC[C@]2(C)C(=O)[C@H](C3CC[C@H]([C@H](C)CCCC(C)C)[C@@]3(C)CC(=O)O)CC[C@H]2C1` (stereo partly shown) [Compound 3a], at human FXR, the inhibition at 10 µM is 54.7 ± 6.2%. This molecule also returned a viability at 10 µM in data set [1] of over 100%.

In the case of `CC(=O)O[C@H]1CC[C@]2(C)C(=O)[C@H](C3CC[C@H]([C@H](C)CCCC(C)C)[C@@]3(C)CC(=O)O)CC[C@H]2C1` (stereo partly shown) [Compound 3b], the inhibition at 10 µM on human FXR is 24.9 ± 2%. This molecule also came in with a viability at 10 µM in data set [1] of over 100%.

In the case of `CC(C)CCC[C@@H](C)[C@H]1CCC([C@@H]2CC[C@H]3C[C@H](O)CC[C@]3(C)C2=O)[C@]1(C)CC(=O)O` (stereo partly shown) [Compound 4a], 10 µM produced 53.1 ± 4.9% inhibition on human FXR. Also, in data set [1], the viability at 10 µM was over 100%.

In turn, `CC(C)CCC[C@@H](C)[C@H]1CCC([C@@H]2CC[C@H]3C[C@@H](O)CC[C@]3(C)C2=O)[C@]1(C)CC(=O)O` (stereo partly shown) [Compound 4b] came in with an inhibition at 10 µM on human FXR of 14.1 ± 4.1%. For the same molecule, in data set [1], the viability at 10 µM was over 100%.

For the molecule `CC(C)CCC[C@@H](C)[C@H]1CCC([C@@H]2CC[C@H]3C[C@H](O)CC[C@]3(C)C2=O)[C@]1(C)C/C=C/C(=O)O` (stereo partly shown) [Compound 7], the inhibition at 10 µM against human FXR was 76.3 ± 1.9%. In addition, in data set [1], the viability at 10 µM was over 100%.

By IC50 is commonly meant the concentration that inhibits the measured activity by half. Turning to `CC(C)CCC[C@@H](C)[C@H]1CCC([C@@H]2CC[C@H]3C[C@H](O)CC[C@]3(C)C2=O)[C@]1(C)CCCC(=O)O` (stereo partly shown) [Compound 8], at human FXR, the IC50 was found to be 7.7 µM and testing at 10 µM gave an inhibition of 85.8 ± 2.4%. In data set [1], this molecule gave a viability of 41.1% and a viability at 10 µM of over 100%.

In the case of `C[C@H](CCC(=O)NCC(=O)O)[C@H]1CC[C@H]2[C@@H]3[C@@H](O)C[C@@H]4C[C@H](O)CC[C@]4(C)[C@H]3CC[C@]12C` [GUDCA, glycoursodeoxycholic acid], the IC50 in the data set on FXR was 77.2 µM.

`C[C@H](CCC(=O)O)[C@H]1CC[C@H]2[C@@H]3[C@H](O)[C@H](O)[C@@H]4C[C@H](O)CC[C@]4(C)[C@H]3CC[C@]12C` [HCA, hyocholic acid, reference compound]: the IC50 in the data set on FXR is 70.1 µM; at human FXR, 27.3 µM. The molecule also returned a viability in data set [1] of over 100%.

On to `C[C@H](CCC(=O)NCCS(=O)(=O)O)[C@H]1CC[C@H]2[C@@H]3[C@@H](O)C[C@@H]4C[C@H](O)CC[C@]4(C)[C@H]3CC[C@]12C` [TUDCA, tauroursodeoxycholic acid], for which the IC50 in the data set with FXR was 75.1 µM.
